Assay results taken from ChEMBL document CHEMBL3804799, “Synthesis and Biological Evaluation of Novel σ1 Receptor Ligands for Treating Neuropathic Pain: 6-Hydroxypyridazinones” (J Med Chem, 2016).

How the values were obtained:
[1] = target: T1, 5-hydroxytryptamine receptor 1A (Rattus norvegicus) (UniProt P19327); assay: Displacement of [3H]-8-OH-DPAT from 5HT1A receptor in rat cerebral cortex at 1 uM after 30 mins by liquid scintillation counting analysis; format: tissue-based
T1 sequence (whole entry): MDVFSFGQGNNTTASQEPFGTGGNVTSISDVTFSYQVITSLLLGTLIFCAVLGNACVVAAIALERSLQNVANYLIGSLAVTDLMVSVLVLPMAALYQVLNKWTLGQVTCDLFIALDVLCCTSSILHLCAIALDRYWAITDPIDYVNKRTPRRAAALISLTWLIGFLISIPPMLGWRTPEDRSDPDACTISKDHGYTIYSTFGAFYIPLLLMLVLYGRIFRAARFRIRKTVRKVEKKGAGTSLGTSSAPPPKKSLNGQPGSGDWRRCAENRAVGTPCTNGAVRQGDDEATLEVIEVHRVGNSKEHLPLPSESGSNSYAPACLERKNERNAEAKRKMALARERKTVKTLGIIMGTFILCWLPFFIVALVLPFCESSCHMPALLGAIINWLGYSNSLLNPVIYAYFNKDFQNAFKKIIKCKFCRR

[2] = system: Mus musculus; format: toxicity, organism-based, Kun Ming; details: in vivo, po, 160 mg/kg
[3] = target: Glutamate NMDA receptor (Rattus norvegicus) (UniProt P35439+Q00959+Q00960+Q00961+Q62645+Q8VHN2+Q9R1M7); assay: Displacement of [3H]-glycine from NMDA receptor in rat hippocampal membrane at 1 uM after 30 mins by liquid scintillation counting analysis; format: cell membranes; details: Hippocampus
[4] = system: Mus musculus; assay: Antinociceptive activity in Kun Ming mouse assessed as paw licking time in delayed pain response phase at 80 mg/kg, ig administered 15 mins prior to formalin challenge measured after 15 to 45 mins post formalin dosing; format: functional
Procedure, shortened: (§1)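 Mice received 20 μL of 2.5% formalin (0.92% formaldehyde) in the dorsal right hind paw. Time spent licking or biting the paw was scored at 0–5 min (phase I) and 15–45 min (phase II), with a mirror behind the glass cylinder. Vehicle was 30% PEG 400 at 10 mL/kg, given 15 min before formalin. n = 10–12 per group. % antinociception = (LT_V − LT_D)/LT_V × 100.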

[5] = Half life in Sprague-Dawley rat at 5 mg/kg, iv by LC-MS/MS analysis; format: ADME, organism-based; details: in vivo
Procedure, shortened: (§2)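 SD rats, n = 3/group. Dosing was either 5 mg/kg iv via tail vein in saline or 80 mg/kg by oral gavage as a suspension in 0.5% methylcellulose. Serial tail-vein blood was drawn into heparinized tubes at 0.5, 1, 2, 3, 4, 5, 6, 8 and 24 h. Plasma was separated, proteins precipitated with acetonitrile, and samples analysed by LC/MS.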

[6] = target: Sodium-dependent serotonin transporter (Rattus norvegicus) (UniProt P31652); assay: Inhibition of 5HT transporter in rat cerebral cortex assessed as [3H]-paroxetine uptake at 1 uM after 10 mins by liquid scintillation counting analysis; format: tissue-based
Chain of Sodium-dependent serotonin transporter (Rattus norvegicus) (P31652 whole entry): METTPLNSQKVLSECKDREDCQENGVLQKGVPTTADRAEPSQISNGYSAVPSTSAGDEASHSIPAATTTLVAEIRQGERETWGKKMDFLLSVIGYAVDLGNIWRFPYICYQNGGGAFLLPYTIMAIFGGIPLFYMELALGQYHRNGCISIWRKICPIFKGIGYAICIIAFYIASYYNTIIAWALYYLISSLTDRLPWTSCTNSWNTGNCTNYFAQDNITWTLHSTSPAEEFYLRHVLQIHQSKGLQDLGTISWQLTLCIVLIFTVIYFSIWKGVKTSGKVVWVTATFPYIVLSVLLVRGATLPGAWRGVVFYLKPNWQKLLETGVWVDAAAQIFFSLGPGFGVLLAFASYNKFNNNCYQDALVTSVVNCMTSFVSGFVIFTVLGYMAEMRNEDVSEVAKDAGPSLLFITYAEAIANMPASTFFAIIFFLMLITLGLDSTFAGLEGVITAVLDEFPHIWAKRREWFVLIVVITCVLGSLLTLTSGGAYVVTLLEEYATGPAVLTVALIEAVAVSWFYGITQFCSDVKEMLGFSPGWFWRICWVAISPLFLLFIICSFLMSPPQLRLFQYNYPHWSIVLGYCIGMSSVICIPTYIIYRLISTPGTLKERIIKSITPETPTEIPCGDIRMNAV

[7] = AUC (0 to last) in Sprague-Dawley rat at 80 mg/kg, po administered through gavage by LC-MS/MS analysis; format: ADME, organism-based; parameters: dose 80 mg/kg, time 0 - last, route oral; details: in vivo
Procedure, shortened: (§3)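 Oral gavage to rats (n = 3/group), 80 mg/kg as suspension in 0.5% methylcellulose. Blood drawn serially from lateral tail vein into heparinized tubes at 30 min and 1, 2, 3, 4, 5, 6, 8 and 24 h. Plasma obtained by centrifugation, acetonitrile protein precipitation, LC/MS quantification.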

[8] = Displacement of [3H]-DTG from Sigma2 receptor in Dunkin Hartley guinea pig brain membrane after 120 mins by liquid scintillation counting analysis in presence of sigma1 blocker (+)-SKF-10047; parameters: species or system Cavia porcellus
Procedure, shortened: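 Guinea pig brain P2 membranes incubated with 3 nM [³H]-DTG plus 400 nM (+)-SKF-10047 to block σ1 sites, Tris-HCl pH 8.0, 25 °C for 120 min; nonspecific binding with DTG. Filtration on PEI-presoaked GF/B filters, scintillation counting. […] At least three experiments.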

[9] = system: Rattus norvegicus; assay: Antiallodynic activity in po dosed Sprague-Dawley rat chronic constriction injury-induced neuropathic pain model assessed as inhibition of mechanical allodynia administered as bid on day 15th and 18th post surgery by Von frey test; format: functional
Procedure, shortened: (§4)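 Sciatic nerve CCI in SD rats (Bennett–Xie) under 5% chloral hydrate: four loose 4-0 silk ligatures on the right sciatic nerve, about 1 cm proximal to the trifurcation. Oral dosing in 0.5% methylcellulose (10 mL/kg), twice daily on days 15–18. Testing followed the first dose on day 15 and the last dose on day 18. Mechanical withdrawal threshold by von Frey up–down method, four samplings averaged. 10 rats/group.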

[10] = AUC (0 to infinity) in Sprague-Dawley rat at 5 mg/kg, iv by LC-MS/MS analysis; format: ADME, organism-based; parameters: dose 5 mg/kg, time infinity, route intravenous; details: in vivo
Procedure, shortened: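 Rats (n = 3/group) dosed via lateral tail vein, 5 mg/kg in 100% saline. Serial tail-vein blood into heparinized tubes at 30 min and 1, 2, 3, 4, 5, 6, 8 and 24 h. Plasma separated by centrifugation, proteins precipitated with acetonitrile, analysed by LC/MS.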

[11] = system: Mus musculus; assay: Toxicity in Kun Ming mouse assessed as impair in motor coordination at 40 to 160 mg/kg, ig measured after 30 to 120 mins by rotarod test; format: organism-based; details: in vivo, po
Procedure, shortened: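 Mice were pre-trained; any that could not stay 300 s on the rod at 10 rpm were excluded. Latency to fall from the rod rotating at 10 rpm was recorded 30, 60, 90 and 120 min after intragastric dosing. 8–10 mice per group.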

[12] = system: Mus musculus; format: toxicity, organism-based, Kun Ming; details: in vivo, po, 40 mg/kg
[13] = target: Cannabinoid receptor 1 (Homo sapiens) (UniProt P21554); assay: Displacement of [3H]-CP-55940 from human CB1 receptor expressed in CHO cells at 1 uM after 90 mins by liquid scintillation counting analysis; format: cell-based
Chain of Cannabinoid receptor 1 (Homo sapiens) (P21554 whole entry): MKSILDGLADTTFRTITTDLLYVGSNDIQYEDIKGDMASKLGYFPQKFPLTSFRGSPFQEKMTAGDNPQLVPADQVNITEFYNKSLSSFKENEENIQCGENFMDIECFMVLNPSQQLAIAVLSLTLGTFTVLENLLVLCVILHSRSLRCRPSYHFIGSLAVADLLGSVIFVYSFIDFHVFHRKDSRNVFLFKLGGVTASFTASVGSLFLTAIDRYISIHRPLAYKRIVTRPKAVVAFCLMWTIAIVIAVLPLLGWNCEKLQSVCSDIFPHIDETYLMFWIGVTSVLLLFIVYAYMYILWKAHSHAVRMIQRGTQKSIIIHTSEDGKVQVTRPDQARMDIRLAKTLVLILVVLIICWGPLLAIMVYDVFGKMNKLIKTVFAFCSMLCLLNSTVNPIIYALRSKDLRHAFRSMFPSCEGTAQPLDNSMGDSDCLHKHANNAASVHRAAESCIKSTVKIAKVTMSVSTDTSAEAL

[14] = system: Rattus norvegicus; assay: Effect on mechanical allodynia in sham-operated Sprague-Dawley rat at 20 to 80 mg/kg, po administered as bid on days 15th to 18th; format: ADME, organism-based; details: in vivo; procedure, shortened: as §4
[15] = Clearance in Sprague-Dawley rat at 5 mg/kg, iv by LC-MS/MS analysis; format: ADME, organism-based; details: in vivo; procedure, shortened: as §2
[16] = AUC (0 to infinity) in Sprague-Dawley rat at 80 mg/kg, po administered through gavage by LC-MS/MS analysis; format: ADME, organism-based; parameters: dose 80 mg/kg, route oral, time infinity; details: in vivo; procedure, shortened: as §3
[17] = target: Cannabinoid receptor 2 (Homo sapiens) (UniProt P34972); assay: Displacement of [3H]-CP-55940 from human CB2 receptor expressed in HEK cells at 1 uM after 90 mins by liquid scintillation counting analysis; format: cell-based; details: HEK293
Chain of Cannabinoid receptor 2 (Homo sapiens) (P34972 whole entry): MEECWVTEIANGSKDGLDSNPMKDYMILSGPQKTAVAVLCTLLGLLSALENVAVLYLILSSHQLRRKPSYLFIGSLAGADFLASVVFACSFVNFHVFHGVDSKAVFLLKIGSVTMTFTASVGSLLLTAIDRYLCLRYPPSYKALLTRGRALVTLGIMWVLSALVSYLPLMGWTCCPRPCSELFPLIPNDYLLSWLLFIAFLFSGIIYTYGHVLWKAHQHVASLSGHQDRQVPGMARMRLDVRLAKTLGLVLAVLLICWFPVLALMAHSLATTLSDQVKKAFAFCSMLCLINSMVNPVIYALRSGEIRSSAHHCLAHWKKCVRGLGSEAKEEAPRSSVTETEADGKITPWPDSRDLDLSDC

[18] = system: Mus musculus; assay: Antinociceptive activity in Kun Ming mouse assessed as paw biting time in delayed pain response phase at 80 mg/kg, ig administered 15 mins prior to formalin challenge measured after 15 to 45 mins post formalin dosing; format: functional; procedure, shortened: as §1
[19] = target: Transient receptor potential cation channel subfamily V member 1 (Homo sapiens) (UniProt Q8NER1); assay: Inhibition of human TRPV-1 expressed in HEK293 cells at 1 uM by whole cell patch clamp method; format: cell-based
Chain of Transient receptor potential cation channel subfamily V member 1 (Homo sapiens) (Q8NER1 whole entry): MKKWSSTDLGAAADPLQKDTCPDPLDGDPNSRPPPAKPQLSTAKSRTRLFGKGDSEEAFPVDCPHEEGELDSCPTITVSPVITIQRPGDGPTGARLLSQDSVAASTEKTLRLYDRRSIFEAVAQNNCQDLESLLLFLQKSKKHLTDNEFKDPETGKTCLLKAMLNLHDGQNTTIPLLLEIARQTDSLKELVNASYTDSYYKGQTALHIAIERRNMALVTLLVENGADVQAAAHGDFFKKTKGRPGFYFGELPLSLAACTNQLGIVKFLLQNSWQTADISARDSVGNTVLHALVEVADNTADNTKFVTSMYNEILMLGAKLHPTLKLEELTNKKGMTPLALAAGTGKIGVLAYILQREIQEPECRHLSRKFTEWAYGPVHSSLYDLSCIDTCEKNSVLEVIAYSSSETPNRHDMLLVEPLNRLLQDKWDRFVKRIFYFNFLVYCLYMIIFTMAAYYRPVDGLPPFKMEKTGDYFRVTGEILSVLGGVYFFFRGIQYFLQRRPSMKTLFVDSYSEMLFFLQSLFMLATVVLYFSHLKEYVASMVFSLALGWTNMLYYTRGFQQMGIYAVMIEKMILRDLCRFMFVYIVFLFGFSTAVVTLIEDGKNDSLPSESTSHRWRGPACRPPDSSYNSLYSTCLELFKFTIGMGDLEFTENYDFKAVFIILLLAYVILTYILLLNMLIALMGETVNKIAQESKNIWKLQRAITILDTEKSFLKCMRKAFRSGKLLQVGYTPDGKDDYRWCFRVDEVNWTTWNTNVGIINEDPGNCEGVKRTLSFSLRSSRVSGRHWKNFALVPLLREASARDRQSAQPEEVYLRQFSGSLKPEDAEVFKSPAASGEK

`O=c1ccc(OCCCN2CCCCC2)nn1-c1ccc(Cl)c(Cl)c1` showed an inhibition [1] of less than 50%, an Activity [2] of 16458.3 mm and an inhibition [3] of less than 50%. For the same compound, the Time [4] was 45.88 s, the half-life [5] was 1.39 h and the inhibition [6] was less than 50%. The AUC(0-t) [7] was 11700 ng·h/mL, the Ki [8] was 1910 nM and the ED50 [9] was 40.3 mg/kg. The AUC(0-inf) [10] was 956 ng·h/mL, the Activity [11] was “Non-toxic” and the Activity [12] was 22826.6 mm. For the same compound, the inhibition [13] was less than 50%, the Activity [14] was “Non-toxic” and the clearance [15] was 49.3 mL/min/kg. For the same compound, the AUC(0-inf) [16] was 13400 ng·h/mL, the inhibition [17] was less than 50% and the Time [18] was 41.16 s. For the same compound, the inhibition [19] was less than 50%.
